From ChEMBL document CHEMBL1157664, “Aminopyridinecarboxamide-based inhibitors: Structure-activity relationship” (Bioorg Med Chem, 2010)

Key:
[1] = Antiinflammatory activity in human synovial fibroblasts assessed as inhibition of IL-1-beta-stimulated IL8 production treated 1 hr before IL1-beta challenge measured after 18 hrs by ELISA; format: functional
Summary of the method: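 Rheumatoid arthritis patient synovial fibroblasts seeded at 1.5 × 10^4 cells/well in DMEM + 15% FBS and left to attach overnight. Medium then changed to DMEM + 1% FBS. Cells pretreated 1 h with increasing compound concentrations (0.2% Me2SO final), then stimulated 18 h with 1 ng/mL IL-1β. Secreted IL-8 measured by ELISA against standard curves (4-parameter logistic). Cytotoxicity checked by Alamar Blue.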

[2] = target: T1, Inhibitor of nuclear factor kappa-B kinase subunit beta (Homo sapiens, UniProt O14920); experiment: Inhibition of human recombinant IKK2-mediated transfer of [gamma33P]ATP to biotinylated IkappaBalpha after 30 mins by scintillation counting
T1 sequence (O14920 whole entry): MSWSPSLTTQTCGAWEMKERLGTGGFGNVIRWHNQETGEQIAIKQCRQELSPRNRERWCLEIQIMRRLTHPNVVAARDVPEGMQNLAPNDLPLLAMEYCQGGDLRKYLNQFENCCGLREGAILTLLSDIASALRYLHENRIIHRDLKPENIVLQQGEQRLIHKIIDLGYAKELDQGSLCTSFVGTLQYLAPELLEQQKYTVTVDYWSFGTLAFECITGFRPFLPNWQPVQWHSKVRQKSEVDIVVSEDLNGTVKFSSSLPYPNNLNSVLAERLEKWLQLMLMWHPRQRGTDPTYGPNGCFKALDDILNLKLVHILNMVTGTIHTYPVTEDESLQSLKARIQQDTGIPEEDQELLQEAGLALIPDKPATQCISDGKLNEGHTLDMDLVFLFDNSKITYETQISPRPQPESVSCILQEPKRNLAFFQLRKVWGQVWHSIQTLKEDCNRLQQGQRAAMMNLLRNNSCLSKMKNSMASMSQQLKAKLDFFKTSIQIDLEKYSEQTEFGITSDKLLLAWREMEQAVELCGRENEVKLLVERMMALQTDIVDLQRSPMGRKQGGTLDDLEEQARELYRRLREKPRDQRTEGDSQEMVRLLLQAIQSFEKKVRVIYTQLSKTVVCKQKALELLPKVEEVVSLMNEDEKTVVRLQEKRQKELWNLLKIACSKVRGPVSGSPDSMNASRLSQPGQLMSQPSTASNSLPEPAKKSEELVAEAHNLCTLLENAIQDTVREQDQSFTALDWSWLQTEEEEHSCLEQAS
Summary of the method: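 Recombinant human IKK-2 enzyme (46 nM/rxn, 200 ng/rxn). Substrate 5 µM biotinylated IκBα peptide (residues spanning Ser32/Ser36) with 1 µM ATP plus 0.1 µCi [γ-33P]ATP. Buffer 25 mM Hepes pH 7.6 with 1 mM DTT, 2 mM MgCl2, 2 mM MnCl2, 10 mM NaF. Incubated 30 min at 25 °C, stopped with AG1X8 resin in formate buffer pH 3. Supernatant ³³P read by scintillation counting.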

| Structure (SMILES) | IC50 [2] | IC50 [1] |
| --- | --- | --- |
| NC(=O)c1nn(-c2ccc(F)cc2)c2c1CCc1ccc(NC(=O)c3ccnc(N4CCOCC4)c3)cc1-2 | 0.589 µM | > 5 µM |
| NC(=O)c1nn(-c2ccc(F)cc2)c2c1CCc1ccc(NC(=O)c3nc(N4CCOCC4)ccc3Cl)cc1-2 | 1.25 µM | 3.04 µM |
| CNc1ncccc1C(=O)Nc1ccc2c(c1)-c1c(c(C(N)=O)nn1-c1ccc(F)cc1)CC2 | 3.21 µM |  |
| COCCN1CCN(c2cc(C(=O)Nc3ccc4c(c3)-c3c(c(C(N)=O)nn3-c3ccc(F)cc3)CC4)c(Cl)cn2)CC1 | 0.059 µM | 1.02 µM |
| CN1CCN(c2ccc(Cl)c(C(=O)Nc3ccc4c(c3)-c3c(c(C(N)=O)nn3-c3ccc5c(c3)OCO5)CC4)n2)CC1 | 0.297 µM | 4.42 µM |
| CN1CCN(c2ncccc2C(=O)Nc2ccc3c(c2)-c2c(c(C(N)=O)nn2-c2ccc4c(c2)OCO4)CC3)CC1 | 17.3 µM |  |
| CN1CCN(c2cc(C(=O)Nc3ccc4c(c3)-c3c(c(C(N)=O)nn3-c3ccc(F)cc3)CC4)ccn2)CC1 | 0.125 µM | > 5 µM |
| NC(=O)c1nn(-c2ccc3c(c2)OCO3)c2c1CCc1ccc(NC(=O)c3cccnc3N3CCOCC3)cc1-2 | 5.91 µM |  |
| NC(=O)c1nn(-c2ccc(F)cc2)c2c1CCc1ccc(NC(=O)c3cc(N4CCOCC4)ncc3Cl)cc1-2 | 0.146 µM | 2.14 µM |
| CC(C)N1CCN(c2cc(C(=O)Nc3ccc4c(c3)-c3c(c(C(N)=O)nn3-c3ccc(F)cc3)CC4)c(Cl)cn2)CC1 | 0.107 µM | 1.49 µM |
| C[C@@H]1CN(c2cc(C(=O)Nc3ccc4c(c3)-c3c(c(C(N)=O)nn3-c3ccc(F)cc3)CC4)c(Cl)cn2)C[C@H](C)N1C | 0.098 µM | 5.5 µM |
| NC(=O)c1nn(-c2ccc(F)cc2)c2c1CCc1ccc(NC(=O)c3cccnc3N3CCOCC3)cc1-2 | 14.2 µM |  |
| NC(=O)c1nn(-c2ccc3c(c2)OCO3)c2c1CCc1ccc(NC(=O)c3cccnc3N)cc1-2 | 1.34 µM |  |
| CN1CCN(c2ccc(Cl)c(C(=O)Nc3ccc4c(c3)-c3c(c(C(N)=O)nn3-c3ccc(F)cc3)CC4)n2)CC1 | 0.348 µM | 4.83 µM |
| CNc1ncccc1C(=O)Nc1ccc2c(c1)-c1c(c(C(N)=O)nn1-c1ccc3c(c1)OCO3)CC2 | 0.21 µM | 3.37 µM |
| NC(=O)c1nn(-c2ccc(F)cc2)c2c1CCc1ccc(NC(=O)c3cccnc3N)cc1-2 | 2.32 µM |  |
| CN(C)CCNc1cc(C(=O)Nc2ccc3c(c2)-c2c(c(C(N)=O)nn2-c2ccc(F)cc2)CC3)c(Cl)cn1 | 0.07 µM | 4.72 µM |
| NC(=O)c1nn(-c2ccc3c(c2)OCO3)c2c1CCc1ccc(NC(=O)c3nc(N4CCOCC4)ccc3Cl)cc1-2 | 0.612 µM | > 100 µM |
| CNc1ccc(Cl)c(C(=O)Nc2ccc3c(c2)-c2c(c(C(N)=O)nn2-c2ccc4c(c2)OCO4)CC3)n1 | 0.477 µM | 5.74 µM |
| NC(=O)c1nn(-c2ccc3c(c2)OCO3)c2c1CCc1ccc(NC(=O)c3cc(N4CCOCC4)ncc3Cl)cc1-2 | 0.09 µM | 0.849 µM |
| CN1CCN(c2ncccc2C(=O)Nc2ccc3c(c2)-c2c(c(C(N)=O)nn2-c2ccc(F)cc2)CC3)CC1 | 16.2 µM |  |

Stronger by IC50 [2], values ahead:

| IC50 [2] | Structure (SMILES) | IC50 [1] |
| --- | --- | --- |
| 0.04 µM | NC(=O)c1nn(-c2ccc3c(c2)OCO3)c2c1CCc1ccc(NC(=O)c3cc(N4CCNCC4)ncc3Cl)cc1-2 | 1.86 µM |
| 0.048 µM | C[C@@H]1CN(c2cc(C(=O)Nc3ccc4c(c3)-c3c(c(C(N)=O)nn3-c3ccc(F)cc3)CC4)c(Cl)cn2)CCN1C | 2.18 µM |
| 0.033 µM | CN1CCN(c2cc(C(=O)Nc3ccc4c(c3)-c3c(c(C(N)=O)nn3-c3ccc5c(c3)OCO5)CC4)c(Cl)cn2)CC1 | 0.63 µM |
| 0.046 µM | C[C@@H]1CN(c2cc(C(=O)Nc3ccc4c(c3)-c3c(c(C(N)=O)nn3-c3ccc(F)cc3)CC4)c(Cl)cn2)C[C@H](C)N1 | 8.6 µM |
| 0.045 µM | C[C@H]1CN(c2cc(C(=O)Nc3ccc4c(c3)-c3c(c(C(N)=O)nn3-c3ccc(F)cc3)CC4)c(Cl)cn2)CCN1C | 1.31 µM |
| 0.01 µM | NC(=O)c1nn(-c2ccc(F)cc2)c2c1CCc1ccc(NC(=O)c3cc(N4CCNCC4)ncc3Cl)cc1-2 | 2.47 µM |
| 0.051 µM | C[C@H]1CN(c2cc(C(=O)Nc3ccc4c(c3)-c3c(c(C(N)=O)nn3-c3ccc(F)cc3)CC4)c(Cl)cn2)CCN1 | 1.32 µM |
| 0.047 µM | NC(=O)c1nn(-c2ccc(F)cc2)c2c1CCc1ccc(NC(=O)c3cccnc3Cl)cc1-2 | 12 µM |
| 0.034 µM | NC(=O)c1nn(-c2ccc3c(c2)OCO3)c2c1CCc1ccc(NC(=O)c3cccnc3Cl)cc1-2 | 5 µM |
| 0.029 µM | CN1CCCN(c2cc(C(=O)Nc3ccc4c(c3)-c3c(c(C(N)=O)nn3-c3ccc(F)cc3)CC4)c(Cl)cn2)CC1 | 2.36 µM |
| 0.027 µM | NC(=O)c1nn(-c2ccc(F)cc2)c2c1CCc1ccc(NC(=O)c3cc(N4CCCNCC4)ncc3Cl)cc1-2 | 1.94 µM |
| 0.019 µM | CN(C)CCN(C)c1cc(C(=O)Nc2ccc3c(c2)-c2c(c(C(N)=O)nn2-c2ccc(F)cc2)CC3)c(Cl)cn1 | 4.18 µM |
| 0.054 µM | C[C@@H]1CN(c2cc(C(=O)Nc3ccc4c(c3)-c3c(c(C(N)=O)nn3-c3ccc(F)cc3)CC4)c(Cl)cn2)CCN1 | 3.98 µM |
